The values below come from ChEMBL document CHEMBL5107954, “Potency and metabolic stability: a molecular hybrid case in the design of novel PF74-like small molecules targeting HIV-1 capsid protein” (RSC Med Chem, 2021).

Some results are limits rather than exact numbers.

For series [1], the system named is Human immunodeficiency virus 1. The series is described as follows: Binding affinity to HIV-1 capsid protein 121 expressed in Escherichia coli BL21 (DE3) cells assessed as change in melting temperature at 20 uM measured every 10 sec by RT-PCR based thermal shift assay. Put shortly:
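Crosslinked hexameric CA A14C/E45C/W184A/M185A (CA121), purified protein at 7.5 μM in 50 mM sodium phosphate pH 8.0 with 1× Sypro Orange; compound 20 μM or DMSO control, 1% DMSO final. Heated 25 to 95 °C at 0.2 °C per 10 s in a real-time PCR instrument; fluorescence Ex 475–500, Em 520–590 nm. ΔTm is the hexamer melting point with compound minus DMSO control.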

A short description of series [2]: Antiviral activity against wild type HIV1 NL4-3 infected in human TZM cells expressing GFP assessed as inhibition of viral LTR-activated GFP expression preincubated with compound for 24 hrs followed by viral infection and measured after 48 hrs. In kind it is functional, cell-based. The note with it: Human immunodeficiency virus 1, NL4-3, TZM. The gist of the method: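 TZM-GFP cells at 1 × 10^4 cells/well were treated with increasing compound concentrations, then infected 24 h later with HIV-1 NL4-3 at MOI 0.1. After 48 h, GFP-positive cells were counted by imaging and compared with DMSO controls. EC50 came from a log(inhibitor) vs. normalized response, variable-slope fit. Run in duplicate, ≥2 independent experiments, mean ± SD.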

Series [3] in a line: Cytotoxicity against human TZM cells expressing GFP assessed as inhibition of cell growth incubated for 72 hrs by XTT assay. The format is toxicity, cell-based. Put shortly: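 TZM-GFP cells at 1 × 10^4 cells/well were exposed continuously to increasing compound concentrations for 72 h. Viable cells were read by XTT. CC50 came from a log(inhibitor) vs. normalized response, variable-slope curve fit. Run in duplicate, ≥2 independent experiments, mean ± SD.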
(Tetrazolium dyes change colour on reduction, which living cells bring about.)

Series [4] in a line: Metabolic stability in human liver microsomes assessed as half-life at 1 uM measured upto 15 mins in the presence of NADPH as co-factor by LC-MS/MS analysis. The format is ADME, Microsome. On the technique in general: Microsomes from liver hold many membrane-bound enzymes, among them those of drug oxidation.
A short description of series [5]: Metabolic stability in mouse liver microsomes assessed as half-life at 1 uM measured upto 15 mins in the presence of NADPH as co-factor by LC-MS/MS analysis. In kind it is ADME, Microsome.

For the compound `CN(C(=O)[C@H](Cc1ccccc1)NC(=O)CN1CCN(C(=O)c2cccc(S(=O)(=O)F)c2)CC1=O)c1ccc(Cl)cc1`, the ΔTm in series [1] is 1.1 °C. Besides, in series [2], the EC50 was more than 20 µM. Moreover, the cytotoxic concentration (CC50) at 72 h in series [3] is more than 50 µM.

As to `CN(C(=O)[C@H](Cc1ccccc1)NC(=O)CN1CCN(C(=O)c2ccccc2Br)CC1=O)c1ccc(Cl)cc1`, the ΔTm in series [1] came to 1.1 °C. The 50% effective concentration (EC50) in series [2] is 3.8 µM. The 50% cytotoxic concentration (CC50) at 72 h in series [3] is more than 50 µM. In addition, the half-life at 1 µM amounted to 7.9 min in series [4] and 1.8 min in series [5].

With `CN(C(=O)[C@H](Cc1ccccc1)NC(=O)CN1CCN(C(=O)c2cccc(Cl)n2)CC1=O)c1ccc(Cl)cc1`, in series [1], the ΔTm stood at 1.1 °C. Further, the concentration giving a half-maximal response (EC50) in series [2] stood at 7.7 µM. In series [3], the half-maximal cytotoxic concentration (CC50) at 72 h is more than 50 µM. The half-life at 1 µM came to 3.6 min in series [4] and 1 min in series [5].

For the compound `CN(C(=O)[C@H](Cc1ccccc1)NC(=O)CN1CCN(C(=O)c2cccc(Cl)c2)CC1=O)c1ccc(Cl)cc1`, the ΔTm in series [1] came to 1 °C. In series [2], the EC50 is 10.2 µM. Further, the CC50 at 72 h in series [3] was more than 50 µM.

Consider `CN(C(=O)[C@H](Cc1ccccc1)NC(=O)CN1CCN(C(=O)c2ccc(S(=O)(=O)F)cc2)CC1=O)c1ccc(Cl)cc1`, for which, in series [1], the ΔTm is 0.8 °C. Further, the concentration for a half-maximal effect (EC50) in series [2] is more than 20 µM. Also, in series [3], the CC50 at 72 h was more than 50 µM.

Turning to `CN(C(=O)[C@H](Cc1ccccc1)NC(=O)CN1CCN(C(=O)c2ccc(N)cc2)CC1=O)c1ccc(Cl)cc1`, the ΔTm in series [1] came out at 0.5 °C. The EC50 in series [2] is more than 20 µM. Moreover, the CC50 at 72 h in series [3] was more than 50 µM.

Consider `CN(C(=O)[C@H](Cc1ccccc1)NC(=O)CN1CCN(C(=O)c2ccccc2C#N)CC1=O)c1ccc(Cl)cc1`, for which, in series [1], the ΔTm turned out to be 2.1 °C. In addition, the EC50 in series [2] was 7.5 µM. For the same compound, the CC50 at 72 h in series [3] was more than 50 µM.

For `CN(C(=O)[C@H](Cc1ccccc1)NC(=O)CN1CCN(C(=O)c2cccc(F)c2)CC1=O)c1ccc(Cl)cc1`, the shift in melting temperature (ΔTm) in series [1] came to 1.7 °C. In addition, in series [2], the EC50 is 13.3 µM. Further, in series [3], the CC50 at 72 h was more than 50 µM.

Turning to `CN(C(=O)[C@H](Cc1ccccc1)NC(=O)CN1CCN(C(=O)c2ccncc2)CC1=O)c1ccc(Cl)cc1`, the ΔTm in series [1] is 0.7 °C. The concentration giving a half-maximal response (EC50) in series [2] was found to be 15.6 µM. Further, the CC50 at 72 h in series [3] was more than 50 µM.

As for `CN(C(=O)[C@H](Cc1ccccc1)NC(=O)CN1CCN(C(=O)c2cccnc2)CC1=O)c1ccc(Cl)cc1`, the shift in melting temperature (ΔTm) in series [1] amounted to 0.7 °C. In addition, in series [2], the concentration giving a half-maximal response (EC50) was found to be 12.5 µM. Besides, the CC50 at 72 h in series [3] was more than 50 µM.

`CN(C(=O)[C@H](Cc1ccccc1)NC(=O)CN1CCN(C(=O)c2ccccc2)CC1=O)c1ccc(Cl)cc1`: the ΔTm in series [1] turned out to be 0.7 °C. The EC50 in series [2] was more than 20 µM. For the same compound, in series [3], the CC50 at 72 h is more than 50 µM.

Consider `CN(C(=O)[C@H](Cc1ccccc1)NC(=O)CN1CCN(C(=O)c2ccccc2F)CC1=O)c1ccc(Cl)cc1`, for which, in series [1], the thermal shift (ΔTm) turned out to be 1.6 °C. In series [2], the EC50 came out at 9.5 µM. In series [3], the CC50 at 72 h is more than 50 µM. Besides, the half-life at 1 µM in series [4] came to 4.1 min; in series [5] it was 0.9 min.

With `CN(C(=O)[C@H](Cc1ccccc1)NC(=O)CN1CCN(C(=O)c2ccc(O)cc2)CC1=O)c1ccc(Cl)cc1`, the ΔTm in series [1] amounted to 0.7 °C. Further, the EC50 in series [2] was more than 20 µM. Also, the CC50 at 72 h in series [3] is more than 50 µM.

Take `CN(C(=O)[C@H](Cc1ccccc1)NC(=O)CN1CCN(C(=O)c2cccc(C#N)c2)CC1=O)c1ccc(Cl)cc1`: in series [1], the ΔTm amounted to 1.5 °C. Further, in series [2], the EC50 worked out at 12.9 µM. Besides, in series [3], the CC50 at 72 h is more than 50 µM.

As to `CN(C(=O)[C@H](Cc1ccccc1)NC(=O)CN1CCN(C(=O)c2ccc([N+](=O)[O-])cc2)CC1=O)c1ccc(Cl)cc1`, in series [1], the ΔTm is 1.5 °C. Moreover, the EC50 in series [2] is more than 20 µM. For the same compound, the CC50 at 72 h in series [3] is more than 50 µM.

Turning to `CN(C(=O)[C@H](Cc1ccccc1)NC(=O)Cn1ccc(C(F)(F)F)c(Oc2cc(Cl)cc(C(=O)O)c2)c1=O)c1ccc(Cl)cc1`, the ΔTm in series [1] was found to be 1.9 °C. Moreover, the EC50 in series [2] was more than 20 µM. The CC50 at 72 h in series [3] is more than 50 µM.

In the case of `Cc1[nH]c2ccccc2c1CC(=O)N[C@@H](Cc1ccccc1)C(=O)N(C)c1ccccc1`, in series [1], the ΔTm worked out at 6.9 °C. For the same compound, in series [3], the CC50 at 72 h is more than 50 µM.

As to `CN(C(=O)[C@H](Cc1ccccc1)NC(=O)CN1CCN(C(=O)c2ccccc2C(F)(F)F)CC1=O)c1ccc(Cl)cc1`, the ΔTm in series [1] came to 1.4 °C. In series [2], the EC50 was 7.2 µM. Moreover, the CC50 at 72 h in series [3] is more than 50 µM.

Turning to `CN(C(=O)[C@H](Cc1ccccc1)NC(=O)CN1CCN(C(=O)c2cccc(C(F)(F)F)c2)CC1=O)c1ccc(Cl)cc1`, in series [1], the ΔTm amounted to 0.3 °C. In addition, the EC50 in series [2] is more than 20 µM. The CC50 at 72 h in series [3] is more than 50 µM.

With `CN(C(=O)[C@H](Cc1ccccc1)NC(=O)CN1CCN(C(=O)c2ccc(Br)cc2)CC1=O)c1ccc(Cl)cc1`, in series [1], the ΔTm is 0.8 °C. Moreover, in series [2], the EC50 turned out to be 10.2 µM. Also, in series [3], the CC50 at 72 h is more than 50 µM.

On to `CN(C(=O)[C@H](Cc1ccccc1)NC(=O)CN1CCN(C(=O)c2cccc(N)c2)CC1=O)c1ccc(Cl)cc1`, for which the ΔTm in series [1] is 0.3 °C. Besides, the EC50 in series [2] is more than 20 µM. Also, the CC50 at 72 h in series [3] is more than 50 µM.

With `CN(C(=O)[C@H](Cc1ccccc1)NC(=O)CN1CCN(C(=O)c2c[nH]c3ccccc23)CC1=O)c1ccc(Cl)cc1`, the ΔTm in series [1] stood at 0.3 °C. The concentration giving a half-maximal response (EC50) in series [2] is more than 20 µM. The CC50 at 72 h in series [3] is more than 50 µM.

As for `CN(C(=O)[C@H](Cc1ccccc1)NC(=O)CN1CCN(C(=O)c2cccc(O)c2)CC1=O)c1ccc(Cl)cc1`, the ΔTm in series [1] is 0.8 °C. The concentration for a half-maximal effect (EC50) in series [2] was more than 20 µM. Moreover, in series [3], the CC50 at 72 h is more than 50 µM.

Regarding `CN(C(=O)[C@H](Cc1ccccc1)NC(=O)CN1CCN(C(=O)c2ccccc2O)CC1=O)c1ccc(Cl)cc1`, the ΔTm in series [1] worked out at 0.8 °C. Further, the EC50 in series [2] was more than 20 µM. The CC50 at 72 h in series [3] was more than 50 µM.

Turning to `CN(C(=O)[C@H](Cc1ccccc1)NC(=O)CN1CCN(C(=O)c2ccc(F)cc2)CC1=O)c1ccc(Cl)cc1`, the ΔTm in series [1] is 1.3 °C. Also, in series [2], the 50% effective concentration (EC50) was 11.5 µM. Moreover, the CC50 at 72 h in series [3] is more than 50 µM.

Turning to `CN(C(=O)[C@H](Cc1ccccc1)NC(=O)CN1CCN(C(=O)c2ccc(C#N)cc2)CC1=O)c1ccc(Cl)cc1`, the thermal shift (ΔTm) in series [1] was 1.7 °C. Besides, the EC50 in series [2] amounted to 11 µM. Also, the CC50 at 72 h in series [3] is more than 50 µM.

On to `CN(C(=O)[C@H](Cc1ccccc1)NC(=O)CN1CCN(C(=O)c2ccccn2)CC1=O)c1ccc(Cl)cc1`, for which the thermal shift (ΔTm) in series [1] amounted to 0.8 °C. The EC50 in series [2] amounted to 12.7 µM. The 50% cytotoxic concentration (CC50) at 72 h in series [3] was more than 50 µM.

For `CN(C(=O)[C@H](Cc1ccccc1)NC(=O)CN1CCN(C(=O)c2cn[nH]c2)CC1=O)c1ccc(Cl)cc1`, the ΔTm in series [1] was determined as 1.3 °C. Besides, in series [2], the EC50 was more than 20 µM. In addition, in series [3], the cytotoxic concentration (CC50) at 72 h is more than 50 µM.

Consider `CN(C(=O)[C@H](Cc1ccccc1)NC(=O)CN1CCN(C(=O)c2ccc(C(F)(F)F)cc2)CC1=O)c1ccc(Cl)cc1`, for which the ΔTm in series [1] was found to be 0.5 °C. The concentration for a half-maximal effect (EC50) in series [2] is more than 20 µM. For the same compound, in series [3], the CC50 at 72 h is more than 50 µM.

For `CN(C(=O)[C@H](Cc1ccccc1)NC(=O)CN1CCN(C(=O)c2ccccc2Br)CC1)c1ccc(Cl)cc1`, the ΔTm in series [1] turned out to be 0.7 °C. Also, the concentration for a half-maximal effect (EC50) in series [2] was determined as 20 µM. Besides, the CC50 at 72 h in series [3] was more than 50 µM.

`CN(C(=O)[C@H](Cc1ccccc1)NC(=O)CN1CCNCC1=O)c1ccc(Cl)cc1`: the ΔTm in series [1] came to 0.1 °C. Moreover, in series [2], the EC50 was more than 20 µM. Besides, in series [3], the CC50 at 72 h was more than 50 µM.

Usually ΔTm stands for the shift of the melting midpoint relative to a reference. The EC50 is the concentration giving half of the maximal effect. For orientation: CC50 means the concentration at which the toxic effect on the cells reaches its halfway point. Broadly, the half-life is the time in which the quantity being followed falls by half.
